Measurements: ChEMBL document CHEMBL1156339, “A virtual screening hit reveals new possibilities for developing group III metabotropic glutamate receptor agonists” (J Med Chem, 2010)
Activity calls are given as the source filed them. The calls are words filed in the database; no cut-off is given here.

Tests used:
[1] = target: T1, Metabotropic glutamate receptor 6 (Rattus norvegicus, UniProt P35349); test: Agonist activity at rat mGlu6 receptor expressed in HEK293 cells co-transfected with G-protein alpha and EAAC1 assessed as increase in intracellular calcium level after 1 hr by fluorescence microplate reader; format: functional, cell-based
Summary of the method: (§1)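 HEK293 cells electroporated with rat receptor plus chimeric G-protein alpha subunit and EAAC1, grown 24 h in polyornithine-coated plates in glutamate/glutamine-free medium. Cells loaded 1 h at 37 °C with Fluo-4 AM in HBSS with 2.5 mM probenecid, washed. Agonist added after 20 s of recording. Fluorescence read at ex 485/em 525 nm over a concentration range, triplicate points. EC50 given as mean ± SEM of n experiments.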

[2] = target: Metabotropic glutamate receptor 5 (Rattus norvegicus) (UniProt P31424); test: Agonist activity at rat mGlu5 receptor expressed in HEK293 cells; format: functional, cell-based
Chain of Metabotropic glutamate receptor 5 (Rattus norvegicus) (P31424 21-1203 limits assumed): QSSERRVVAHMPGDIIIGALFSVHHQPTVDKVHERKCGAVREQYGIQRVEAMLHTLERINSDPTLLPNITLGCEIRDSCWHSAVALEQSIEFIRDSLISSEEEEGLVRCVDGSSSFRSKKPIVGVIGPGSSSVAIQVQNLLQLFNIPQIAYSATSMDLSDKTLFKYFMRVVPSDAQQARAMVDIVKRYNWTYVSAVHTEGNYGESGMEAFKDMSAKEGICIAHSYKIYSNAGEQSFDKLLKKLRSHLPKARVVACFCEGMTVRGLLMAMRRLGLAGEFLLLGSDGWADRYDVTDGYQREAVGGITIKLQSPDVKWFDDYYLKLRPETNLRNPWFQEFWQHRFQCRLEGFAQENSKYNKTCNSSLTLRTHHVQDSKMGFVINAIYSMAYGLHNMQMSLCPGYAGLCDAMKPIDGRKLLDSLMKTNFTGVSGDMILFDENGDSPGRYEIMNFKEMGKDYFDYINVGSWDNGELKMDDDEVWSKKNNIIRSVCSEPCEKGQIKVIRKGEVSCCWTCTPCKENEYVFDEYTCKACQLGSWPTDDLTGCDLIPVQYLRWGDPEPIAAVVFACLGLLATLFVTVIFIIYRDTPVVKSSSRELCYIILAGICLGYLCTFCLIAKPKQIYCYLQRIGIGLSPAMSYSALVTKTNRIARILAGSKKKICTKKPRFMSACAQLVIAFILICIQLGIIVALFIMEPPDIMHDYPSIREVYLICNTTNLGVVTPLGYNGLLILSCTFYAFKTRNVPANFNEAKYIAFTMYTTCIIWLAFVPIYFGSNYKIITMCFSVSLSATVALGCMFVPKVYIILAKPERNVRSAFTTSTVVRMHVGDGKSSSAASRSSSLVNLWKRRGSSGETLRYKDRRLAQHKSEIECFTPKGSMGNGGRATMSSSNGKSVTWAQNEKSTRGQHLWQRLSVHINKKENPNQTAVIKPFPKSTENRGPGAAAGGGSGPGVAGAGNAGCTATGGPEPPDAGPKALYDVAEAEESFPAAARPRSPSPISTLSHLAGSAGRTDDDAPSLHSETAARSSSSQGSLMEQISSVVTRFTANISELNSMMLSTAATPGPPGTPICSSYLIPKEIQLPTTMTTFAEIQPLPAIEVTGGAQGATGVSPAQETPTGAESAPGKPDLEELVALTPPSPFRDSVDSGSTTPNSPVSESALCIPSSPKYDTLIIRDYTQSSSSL
Summary of the method: (§2)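 Receptor transiently electroporated into HEK293 cells (DMEM, 10% FCS, penicillin/streptomycin) with EAAC1 transporter, plated in 96-well plates; tested for agonist or antagonist activity coupled to PLC, read out by IP or Fluo-4 Ca2+ assays.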

[3] = target: T2, Metabotropic glutamate receptor 4 (Rattus norvegicus, UniProt P31423); test: (§3) Agonist activity at rat mGlu4 receptor expressed in HEK293 cells co-transfected with G-protein alpha and EAAC1 assessed as increase in intracellular calcium level after 1 hr by fluorescence microplate reader; format: functional, cell-based; summary of the method: as §1
[4] = target: Metabotropic glutamate receptor 1 (Rattus norvegicus) (UniProt P23385); test: Agonist activity at rat mGlu1 receptor expressed in HEK293 cells; format: functional, cell-based; summary of the method: as §2
Chain of Metabotropic glutamate receptor 1 (Rattus norvegicus) (P23385 19-1199 limits assumed): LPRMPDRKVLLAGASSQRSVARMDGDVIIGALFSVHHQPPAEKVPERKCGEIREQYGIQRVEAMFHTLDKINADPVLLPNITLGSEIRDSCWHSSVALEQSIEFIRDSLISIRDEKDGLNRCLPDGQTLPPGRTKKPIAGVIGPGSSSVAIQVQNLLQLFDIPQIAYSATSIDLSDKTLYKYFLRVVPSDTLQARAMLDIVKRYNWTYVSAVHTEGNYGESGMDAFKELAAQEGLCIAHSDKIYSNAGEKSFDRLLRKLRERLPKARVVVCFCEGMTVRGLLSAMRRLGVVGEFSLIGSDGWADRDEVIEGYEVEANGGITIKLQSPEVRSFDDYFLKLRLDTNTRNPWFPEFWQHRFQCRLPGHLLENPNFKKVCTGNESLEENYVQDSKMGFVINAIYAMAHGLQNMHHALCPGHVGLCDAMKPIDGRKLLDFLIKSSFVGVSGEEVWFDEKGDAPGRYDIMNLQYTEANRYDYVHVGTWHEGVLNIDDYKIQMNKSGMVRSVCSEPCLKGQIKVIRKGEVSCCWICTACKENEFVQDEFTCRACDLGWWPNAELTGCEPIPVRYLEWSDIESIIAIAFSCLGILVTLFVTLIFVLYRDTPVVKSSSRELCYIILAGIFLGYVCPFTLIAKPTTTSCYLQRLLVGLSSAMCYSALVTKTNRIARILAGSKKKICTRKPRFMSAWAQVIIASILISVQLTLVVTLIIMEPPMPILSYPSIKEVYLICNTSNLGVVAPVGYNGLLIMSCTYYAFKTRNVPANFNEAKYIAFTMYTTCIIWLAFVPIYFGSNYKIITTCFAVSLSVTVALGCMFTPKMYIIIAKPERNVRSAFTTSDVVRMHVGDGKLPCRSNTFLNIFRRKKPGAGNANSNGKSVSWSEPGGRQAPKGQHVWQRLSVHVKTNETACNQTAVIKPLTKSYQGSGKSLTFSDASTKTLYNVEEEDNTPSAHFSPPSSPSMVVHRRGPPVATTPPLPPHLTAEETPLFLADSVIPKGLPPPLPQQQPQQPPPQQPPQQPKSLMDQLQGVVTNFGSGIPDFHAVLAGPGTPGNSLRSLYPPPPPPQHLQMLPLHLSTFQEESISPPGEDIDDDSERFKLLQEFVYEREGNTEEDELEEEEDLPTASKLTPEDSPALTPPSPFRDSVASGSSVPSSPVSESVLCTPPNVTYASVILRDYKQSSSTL

[5] = target: T1, Metabotropic glutamate receptor 6; test: Agonist activity at rat mGlu6 receptor expressed in HEK293 cells co-transfected with G-protein alpha and EAAC1 assessed as increase in intracellular inositol phosphate accumulation after 1 hr by scintillation counting; format: functional, cell-based
Summary of the method: (§4)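 Rat receptor, chimeric G-protein alpha subunit and EAAC1 electroporated into HEK293 cells and grown 24 h in polyornithine-coated plates in glutamate/glutamine-free medium. Labelled overnight with 3H-myoinositol from 6 h post-transfection. Ambient glutamate degraded with glutamate-pyruvate transaminase, then agonist applied 30 min. Lysis 1 h in cold 0.1 M formic acid. 3H-IP isolated on Dowex and counted. IP normalised to IP plus membrane radioactivity, triplicate; mean ± SEM of n experiments.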

[6] = target: T3, Metabotropic glutamate receptor 8 (Rattus norvegicus, UniProt P70579); test: Agonist activity at rat mGlu8 receptor expressed in HEK293 cells co-transfected with G-protein alpha and EAAC1 assessed as increase in intracellular inositol phosphate accumulation after 1 hr by scintillation counting; format: functional, cell-based; summary of the method: as §4
T3 sequence (P70579 whole entry): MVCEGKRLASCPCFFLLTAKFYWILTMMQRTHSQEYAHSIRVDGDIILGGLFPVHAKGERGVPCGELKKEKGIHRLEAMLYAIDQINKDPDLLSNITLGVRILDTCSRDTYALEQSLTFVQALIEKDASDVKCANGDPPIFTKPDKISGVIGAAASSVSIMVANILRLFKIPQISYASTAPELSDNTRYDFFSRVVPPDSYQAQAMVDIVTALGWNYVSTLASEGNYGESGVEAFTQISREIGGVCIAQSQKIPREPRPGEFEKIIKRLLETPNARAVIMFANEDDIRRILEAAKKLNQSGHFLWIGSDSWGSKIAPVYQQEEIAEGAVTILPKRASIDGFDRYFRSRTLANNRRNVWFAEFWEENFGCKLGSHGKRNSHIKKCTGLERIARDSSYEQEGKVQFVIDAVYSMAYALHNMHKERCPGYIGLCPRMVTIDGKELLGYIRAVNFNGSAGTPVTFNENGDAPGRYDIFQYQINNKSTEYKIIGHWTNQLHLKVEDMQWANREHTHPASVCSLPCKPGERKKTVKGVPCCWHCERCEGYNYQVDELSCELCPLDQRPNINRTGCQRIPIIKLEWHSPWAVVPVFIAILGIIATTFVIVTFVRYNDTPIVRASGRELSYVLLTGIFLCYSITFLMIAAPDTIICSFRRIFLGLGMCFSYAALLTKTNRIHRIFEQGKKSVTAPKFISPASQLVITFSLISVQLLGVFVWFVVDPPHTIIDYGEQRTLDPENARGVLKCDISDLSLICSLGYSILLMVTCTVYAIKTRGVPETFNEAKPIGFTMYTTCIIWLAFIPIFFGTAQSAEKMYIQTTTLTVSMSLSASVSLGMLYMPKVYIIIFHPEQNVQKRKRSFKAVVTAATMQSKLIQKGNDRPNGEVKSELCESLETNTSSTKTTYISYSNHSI

[7] = target: T4, Metabotropic glutamate receptor 7 (Rattus norvegicus, UniProt P35400); test: (§5) Agonist activity at rat mGlu7 receptor expressed in HEK293 cells co-transfected with G-protein alpha and EAAC1 assessed as increase in intracellular calcium level after 1 hr by fluorescence microplate reader; format: functional, cell-based
T4 sequence (P35400 whole entry): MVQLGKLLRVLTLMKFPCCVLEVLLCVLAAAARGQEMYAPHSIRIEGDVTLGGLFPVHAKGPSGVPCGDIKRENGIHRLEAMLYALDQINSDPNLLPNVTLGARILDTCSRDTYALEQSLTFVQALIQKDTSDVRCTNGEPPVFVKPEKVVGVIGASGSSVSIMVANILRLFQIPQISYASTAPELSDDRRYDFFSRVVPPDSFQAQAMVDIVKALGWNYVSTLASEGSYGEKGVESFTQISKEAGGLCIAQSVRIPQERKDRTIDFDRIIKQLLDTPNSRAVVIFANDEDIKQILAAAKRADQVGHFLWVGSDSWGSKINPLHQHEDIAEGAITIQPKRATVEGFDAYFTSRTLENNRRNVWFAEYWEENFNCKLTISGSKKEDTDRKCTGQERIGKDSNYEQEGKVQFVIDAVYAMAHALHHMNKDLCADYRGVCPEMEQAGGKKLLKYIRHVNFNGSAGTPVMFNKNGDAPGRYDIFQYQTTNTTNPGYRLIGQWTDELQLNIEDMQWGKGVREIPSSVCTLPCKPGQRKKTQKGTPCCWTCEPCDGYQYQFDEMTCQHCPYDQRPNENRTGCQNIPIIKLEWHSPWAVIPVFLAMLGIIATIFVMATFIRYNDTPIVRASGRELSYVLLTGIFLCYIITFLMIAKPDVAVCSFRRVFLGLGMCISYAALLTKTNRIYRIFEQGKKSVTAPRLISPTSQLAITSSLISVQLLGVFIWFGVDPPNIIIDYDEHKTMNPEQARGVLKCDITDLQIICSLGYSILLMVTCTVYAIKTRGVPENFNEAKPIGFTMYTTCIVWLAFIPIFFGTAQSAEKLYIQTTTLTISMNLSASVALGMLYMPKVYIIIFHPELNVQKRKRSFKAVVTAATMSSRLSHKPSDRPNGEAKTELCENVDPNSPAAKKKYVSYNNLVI
Summary of the method: (§6)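 Rat mGlu7 electroporated into HEK293 cells with a chimeric G-protein α subunit and EAAC1. Cells were grown 24 h on polyornithine in glutamate/glutamine-free medium, then loaded with Fluo-4 AM in HBSS with 2.5 mM probenecid for 1 h at 37 °C and washed. Agonist was added 20 s into recording, and fluorescence was read at ex 485/em 525 nm. Points were run in triplicate across a concentration series to give EC50.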

[8] = target: T3, Metabotropic glutamate receptor 8; test: (§7) Agonist activity at rat mGlu8 receptor expressed in HEK293 cells co-transfected with G-protein alpha and EAAC1 assessed as increase in intracellular calcium level after 1 hr by fluorescence microplate reader; format: functional, cell-based; summary of the method: as §1
[9] = target: T2, Metabotropic glutamate receptor 4; test: Agonist activity at rat mGlu4 receptor expressed in HEK293 cells co-transfected with G-protein alpha and EAAC1 assessed as increase in intracellular inositol phosphate accumulation after 1 hr by scintillation counting; format: functional, cell-based; summary of the method: as §4
[10] = target: Metabotropic glutamate receptor 2 (Rattus norvegicus, UniProt P31421); test: Agonist activity at rat mGlu2 receptor expressed in HEK293 cells assessed as increase in intracellular calcium level after 1 hr by fluorescence microplate reader; format: functional, cell-based; summary of the method: as §1
Chain of Metabotropic glutamate receptor 2 (P31421 whole entry): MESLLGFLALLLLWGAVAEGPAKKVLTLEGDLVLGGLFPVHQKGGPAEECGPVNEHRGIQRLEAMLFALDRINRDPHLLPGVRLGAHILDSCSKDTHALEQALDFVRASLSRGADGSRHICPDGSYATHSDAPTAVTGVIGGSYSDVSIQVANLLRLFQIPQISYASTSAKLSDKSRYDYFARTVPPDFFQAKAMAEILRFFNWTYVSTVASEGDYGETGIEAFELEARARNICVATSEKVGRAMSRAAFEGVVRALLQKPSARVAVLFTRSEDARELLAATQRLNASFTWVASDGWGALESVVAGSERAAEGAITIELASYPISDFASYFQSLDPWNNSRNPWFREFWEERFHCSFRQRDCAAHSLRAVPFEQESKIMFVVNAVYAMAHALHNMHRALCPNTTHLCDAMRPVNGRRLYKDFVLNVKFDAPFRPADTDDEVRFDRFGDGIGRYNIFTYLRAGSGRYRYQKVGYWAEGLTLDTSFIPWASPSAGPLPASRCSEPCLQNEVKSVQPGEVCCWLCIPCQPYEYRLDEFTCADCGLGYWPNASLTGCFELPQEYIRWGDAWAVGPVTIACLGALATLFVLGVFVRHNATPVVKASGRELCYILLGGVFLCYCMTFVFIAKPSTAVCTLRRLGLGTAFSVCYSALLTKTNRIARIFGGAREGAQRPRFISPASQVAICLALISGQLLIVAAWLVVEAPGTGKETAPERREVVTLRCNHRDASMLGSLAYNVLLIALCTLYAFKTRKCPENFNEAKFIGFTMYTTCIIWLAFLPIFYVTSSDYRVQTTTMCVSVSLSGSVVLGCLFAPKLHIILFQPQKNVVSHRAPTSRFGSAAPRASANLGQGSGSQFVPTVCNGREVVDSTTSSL

[11] = target: Metabotropic glutamate receptor 2 (Rattus norvegicus) (UniProt P31421); test: Agonist activity at rat mGlu2 receptor expressed in HEK293 cells assessed as increase in intracellular calcium level at 100 uM after 1 hr by fluorescence microplate reader; format: functional, cell-based
Summary of the method: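 Rat mGlu2 transiently electroporated into HEK293 cells with EAAC1. Fluo-4 AM loaded 1 h at 37 °C in HBSS with 2.5 mM probenecid. Agonist applied at 100 μM after 20 s of recording, with DCG-IV 100 μM as reference. Fluorescence read at ex 485/em 525 nm.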

[12] = target: Metabotropic glutamate receptor 4 (Rattus norvegicus) (UniProt P31423); test: Agonist activity at rat mGlu4 receptor expressed in HEK293 cells co-transfected with G-protein alpha and EAAC1 assessed as increase in intracellular inositol phosphate accumulation at 100 uM after 1 hr by scintillation counting; format: functional, cell-based
[13] = target: T4, Metabotropic glutamate receptor 7; test: (§8) Agonist activity at rat mGlu7 receptor expressed in HEK293 cells co-transfected with G-protein alpha and EAAC1 assessed as increase in intracellular inositol phosphate accumulation […] by scintillation counting; format: functional, cell-based
Summary of the method: (§9)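 Rat mGlu7 was transiently electroporated into HEK293 cells with a chimeric Gα subunit and EAAC1 and grown in glutamate/glutamine-free medium. Cells were labelled overnight with ³H-myoinositol from 6 h post-transfection, and ambient glutamate was removed with glutamate-pyruvate transaminase. Agonist was applied for 30 min, then cells were lysed 1 h in cold 0.1 M formic acid. ³H-IP was isolated on Dowex resin and eluted with 4 M formate for scintillation counting, with IP normalised to IP plus membrane counts. Triplicate points.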

Rattus norvegicus = species on record: Rattus norvegicus; test: Selectivity ratio of EC50 for rat mGlu8 receptor to EC50 for rat mGlu4 receptor
[14] = target: Metabotropic glutamate receptor 7 (Rattus norvegicus) (UniProt P35400); test: as §5; format: functional, cell-based; summary of the method: as §6
Chain of Metabotropic glutamate receptor 7 (Rattus norvegicus) (P35400 whole entry): as the sequence (P35400 whole entry) above

[15] = target: Metabotropic glutamate receptor 7 (Rattus norvegicus) (UniProt P35400); test: as §8; format: functional, cell-based; summary of the method: as §9
[16] = target: Metabotropic glutamate receptor 4 (Rattus norvegicus) (UniProt P31423); test: Agonist activity at rat mGlu4 receptor expressed in HEK293 cells co-transfected with G-protein alpha and EAAC1 assessed as increase in intracellular inositol phosphate accumulation […] by scintillation counting in presence of DCG4; format: functional, cell-based
[17] = target: Metabotropic glutamate receptor 4 (Rattus norvegicus) (UniProt P31423); test: as §3; format: functional, cell-based; summary of the method: as §1
[18] = target: Metabotropic glutamate receptor 8 (Rattus norvegicus) (UniProt P70579); test: as §7; format: functional, cell-based; summary of the method: as §1

Row | Structure (SMILES) | EC50 [3] [µM] | EC50 [5] [µM] | EC50 [6] [µM] | EC50 [8] [µM] | EC50 [9] [µM] | other results
1 | N[C@@H](CCP(=O)(O)CCC(=O)O)C(=O)O | 6.15 | 31 | 7.8 | 6.6 | – | EC50 [1]: 6.7 µM; Activity [2]: inactive; Activity [4]: inactive; EC50 [7]: 89 µM
2 | N[C@@H](CCP(=O)(O)CCP(=O)(O)O)C(=O)O | – | – | 48 | – | 88 | –
3 | N[C@@H](CCP(=O)(O)/C=C/C(=O)O)C(=O)O | 1 | – | 7.2 | 5.1 | 3 | EC50 [1]: 1.1 µM; EC50 [10]: 6.7 µM; Activity [2]: inactive; Activity [4]: inactive; EC50 [7]: 43 µM; Activity [11]: Active
4 | N[C@@H](CCP(=O)(O)C(CC(=O)O)CP(=O)(O)O)C(=O)O (some centres undefined) | – | – | – | – | – | Activity [12]: 33%
5 | N[C@@H](CCP(=O)(O)C(O)C(=O)O)C(=O)O (some centres undefined) | 7.2 | – | – | 2.9 | – | –
6 | N[C@@H](CCP(=O)(O)C(CC(=O)O)CC(=O)O)C(=O)O | – | – | – | – | 114 | –
7 | N[C@@]1(C(=O)O)C[C@H](C(=O)O)[C@H](C(=O)O)C1 | – | 10.6 | 5.1 | – | 1.74 | EC50 [13]: 280 µM
8 | CC(CP(=O)(O)CC[C@H](N)C(=O)O)C(=O)O (some centres undefined) | – | – | 53 | – | 12.1 | –
9 | N[C@@H](CCP(=O)(O)CC(Cl)C(=O)O)C(=O)O (some centres undefined) | 1 | – | 8.1 | 8.3 | 3.8 | EC50 [1]: 8.9 µM; EC50 [10]: 49 µM; Activity [2]: inactive; Activity [4]: inactive; EC50 [7]: > 100 µM; Activity [11]: Active; Ratio EC50 (Rattus norvegicus): 8
10 | N[C@@H](CCP(=O)(O)C(O)C1CC1C(=O)O)C(=O)O (single isomer, unassigned) | – | – | 91 | – | 18 | –
11 | NC(CCP(=O)(O)C(CC(=O)O)C(=O)O)C(=O)O (centres undefined) | – | 113 | – | – | 47 | –
12 | N[C@@H](CCP(=O)(O)O)C(=O)O | 0.13 | 3.3 | 0.24 | 0.3 | 0.096 | EC50 [1]: 1 µM; EC50 [7]: 249 µM; EC50 [13]: 306 µM
13 | N[C@@H](CCP(=O)(O)CC(=O)O)C(=O)O | 7.4 | 131 | 0.91 | 2.7 | 2.4 | EC50 [1]: > 100 µM; EC50 [10]: 57 µM; Activity [2]: inactive; Activity [4]: inactive; Activity [14]: inactive; Activity [11]: Active; Activity [15]: inactive
14 | N[C@@H](CCC[PH](=O)O)C(=O)O | 209 | – | – | 73 | – | –
15 | NC(CCP(=O)(O)CCCCC(=O)O)C(=O)O (centres undefined) | – | – | – | – | – | Activity [12]: inactive
16 | N[C@@H](CCP(=O)(O)CC(CCO)C(=O)O)C(=O)O (some centres undefined) | 20 | – | – | 76 | – | –
17 | N[C@H](C(=O)O)C1[C@@H](C(=O)O)[C@@H]1C(=O)O (some centres undefined) | – | – | – | – | – | EC50 [10]: 0.045 µM
18 | NC(CCP(=O)(O)CCC(=O)O)C(=O)O (racemic) | – | 32 | 20 | – | 7.1 | EC50 [10]: 52 µM; Activity [16]: Dose-dependent effect; Activity [11]: Active
19 | N[C@H](CCP(=O)(O)CCC(=O)O)C(=O)O | – | 99 | 58 | – | 17 | –
20 | NC(CP(=O)(O)CCC(=O)O)C(=O)O (centres undefined) | – | – | – | – | – | Activity [12]: inactive
21 | N[C@@H](CCP(=O)(O)CCCC(=O)O)C(=O)O | 8.5 | > 100 | 19 | 18 | 11.4 | EC50 [1]: 44 µM; Activity [2]: inactive; Activity [4]: inactive; Activity [14]: inactive; Activity [11]: inactive
22 | N[C@@H](CCP(=O)(O)CC1CCOC1=O)C(=O)O (some centres undefined) | 123 | – | – | > 100 | – | –
23 | N[C@@H](CCP(=O)(O)C(CC(=O)O)C(F)(F)F)C(=O)O (some centres undefined) | – | – | – | – | 26 | –
24 | N[C@@H](CCP(=O)(O)CC(CC(=O)O)C(=O)O)C(=O)O (some centres undefined) | 2.4 | 115 | 38 | 3.5 | 4.6 | EC50 [1]: 42 µM; Activity [2]: inactive; Activity [4]: inactive; Activity [14]: inactive; Activity [11]: inactive
25 | N[C@@H](CCP(=O)(O)C1COC(=O)C1)C(=O)O (some centres undefined) | 141 | – | – | > 100 | – | –
26 | C/C(=C\C(=O)O)C(O)P(=O)(O)CC[C@H](N)C(=O)O (some centres undefined) | – | – | – | – | – | Activity [12]: inactive
27 | N[C@@H](CCCP(=O)(O)CCC(=O)O)C(=O)O | – | – | – | – | – | Activity [17]: inactive; Activity [18]: inactive
